Assay results published in ChEMBL document CHEMBL1155010, “Synthesis and biological evaluation of substituted [18F]imidazo[1,2-a]pyridines and [18F]pyrazolo[1,5-a]pyrimidines for the study of the peripheral benzodiazepine receptor using positron emission tomography” (J Med Chem, 2008).

How the values were obtained:
[1] = Biodistribution in Sprague-Dawley rat testis assessed per gram of tissue at 1 MBq, iv after 1 hr; format: ADME, organism-based; conditions: in vivo
How it was run: (§1)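 Male SD rats aged 8-10 weeks got 1 MBq [18F]tracer by tail vein in 0.1 mL. Groups of n = 4 were killed (CO2, then cervical fracture) at 0.25, 0.5, 1 and 4 h. Organs were weighed and gamma counted against a diluted standard of the injectate. Results are %ID per gram wet tissue, mean with standard deviation.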

Spleen [2] = assay: Biodistribution in Sprague-Dawley rat spleen assessed per gram of tissue at 1 MBq, iv after 1 hr; format: ADME, organism-based; conditions: in vivo; how it was run: as §1
Spleen [3] = assay: Biodistribution in Sprague-Dawley rat spleen assessed per gram of tissue at 1 MBq, iv after 0.5 hrs; format: ADME, organism-based; conditions: in vivo; how it was run: as §1
Heart [4] = assay: Biodistribution in Sprague-Dawley rat heart assessed per gram of tissue at 1 MBq, iv after 4 hrs; format: ADME, organism-based; conditions: in vivo; how it was run: as §1
Spleen [5] = assay: Biodistribution in Sprague-Dawley rat spleen assessed per gram of tissue at 1 MBq, iv after 4 hrs; format: ADME, organism-based; conditions: in vivo; how it was run: as §1
[6] = Biodistribution in Sprague-Dawley rat testis assessed per gram of tissue at 1 MBq, iv after 0.25 hrs; format: ADME, organism-based; conditions: in vivo; how it was run: as §1
Liver [7] = assay: Biodistribution in Sprague-Dawley rat liver assessed per gram of tissue at 1 MBq, iv after 0.5 hrs; format: ADME, organism-based; conditions: in vivo; how it was run: as §1
Kidney [8] = assay: Biodistribution in Sprague-Dawley rat kidney assessed per gram of tissue at 1 MBq, iv after 0.25 hrs; format: ADME, organism-based; conditions: in vivo; how it was run: as §1
Lung [9] = assay: Biodistribution in Sprague-Dawley rat lungs assessed per gram of tissue at 1 MBq, iv after 0.25 hrs; format: ADME, organism-based; conditions: in vivo; how it was run: as §1
[10] = Ratio of drug level in olfactory bulb to blood in Sprague-Dawley rat at 1 MBq, iv; format: ADME
How it was run: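 Same rat biodistribution as above: 1 MBq iv by tail vein, n = 4 per time point, 0.25-4 h, gamma counting as %ID/g. Ratio is the olfactory bulb radioactivity concentration divided by the blood concentration at each time.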

Femur [11] = assay: Biodistribution in Sprague-Dawley rat femur at 1 MBq, iv after 0.25 hrs; format: ADME, organism-based; conditions: in vivo; how it was run: as §1
Femur [12] = assay: Biodistribution in Sprague-Dawley rat femur at 1 MBq, iv after 4 hrs; format: ADME, organism-based; conditions: in vivo; how it was run: as §1
Heart [13] = assay: Biodistribution in Sprague-Dawley rat heart assessed per gram of tissue at 1 MBq, iv after 0.25 hrs; format: ADME, organism-based; conditions: in vivo; how it was run: as §1
Kidney [14] = assay: Biodistribution in Sprague-Dawley rat kidney assessed per gram of tissue at 1 MBq, iv after 1 hr; format: ADME, organism-based; conditions: in vivo; how it was run: as §1
[15] = Metabolic stability in Sprague-Dawley rat plasma assessed as drug remaining at 30 MBq after 4 hrs by Radio-HPLC analysis; format: ADME, cell-free; conditions: read-out: Stability
How it was run: (§2)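 Rats received 30 MBq tracer and were sampled at 0.25, 0.5, 1 and 4 h. Plasma was diluted with water containing unlabeled carrier and KF and injected directly. Frontal cortex or olfactory bulb was sonicated in acetonitrile/water 1:1 with carrier and KF, centrifuged, and the supernatant diluted. Radio-HPLC used a precolumn switched to C18 with a CH3CN/0.05 M sodium acetate pH 5.5 gradient. Result is % parent remaining.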

Adrenal [16] = assay: Biodistribution in Sprague-Dawley rat adrenals assessed per gram of tissue at 1 MBq, iv after 0.5 hrs; format: ADME, organism-based, Adrenal tissue; conditions: in vivo; how it was run: as §1
Adrenal [17] = assay: Biodistribution in Sprague-Dawley rat adrenals assessed per gram of tissue at 1 MBq, iv after 1 hr; format: ADME, organism-based, Adrenal tissue; conditions: in vivo; how it was run: as §1
Heart [18] = assay: Biodistribution in Sprague-Dawley rat heart assessed per gram of tissue at 1 MBq, iv after 0.5 hrs; format: ADME, organism-based; conditions: in vivo; how it was run: as §1
[19] = Metabolic stability in Sprague-Dawley rat frontal cortex assessed as drug remaining at 30 MBq after 4 hrs by Radio-HPLC analysis; format: ADME, tissue-based; conditions: read-out: Stability; how it was run: as §2
Kidney [20] = assay: Biodistribution in Sprague-Dawley rat kidney assessed per gram of tissue at 1 MBq, iv after 0.5 hrs; format: ADME, organism-based; conditions: in vivo; how it was run: as §1
Adrenal [21] = assay: Biodistribution in Sprague-Dawley rat adrenals assessed per gram of tissue at 1 MBq, iv after 4 hrs; format: ADME, organism-based, Adrenal tissue; conditions: in vivo; how it was run: as §1
[22] = Metabolic stability in Sprague-Dawley rat olfactory bulb assessed as drug remaining at 30 MBq after 0.25 hrs by Radio-HPLC analysis; format: ADME, tissue-based; conditions: read-out: Stability; how it was run: as §2
Blood = assay: Biodistribution in Sprague-Dawley rat blood at 1 MBq, iv after 1 hr; format: ADME, organism-based; conditions: in vivo
How it was run: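 Male SD rats, 8-10 weeks old, given 1 MBq [18F]radiotracer by tail-vein injection in 0.1 mL. Groups of 4 killed (CO2, then cervical fracture) at 0.25, 0.5, 1 and 4 h post-injection. Tissues weighed and gamma-counted against a diluted standard of the injected solution. Activity expressed as %ID per gram wet tissue.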

Liver [23] = assay: Biodistribution in Sprague-Dawley rat liver assessed per gram of tissue at 1 MBq, iv after 4 hrs; format: ADME, organism-based; conditions: in vivo; how it was run: as §1
[24] = Metabolic stability in Sprague-Dawley rat frontal cortex assessed as drug remaining at 30 MBq after 0.25 hrs by Radio-HPLC analysis; format: ADME, tissue-based; conditions: read-out: Stability; how it was run: as §2
[25] = Biodistribution in Sprague-Dawley rat testis assessed per gram of tissue at 1 MBq, iv after 0.5 hrs; format: ADME, organism-based; conditions: in vivo; how it was run: as §1
Lung [26] = assay: Biodistribution in Sprague-Dawley rat lungs assessed per gram of tissue at 1 MBq, iv after 4 hrs; format: ADME, organism-based; conditions: in vivo; how it was run: as §1
Spleen [27] = assay: Biodistribution in Sprague-Dawley rat spleen assessed per gram of tissue at 1 MBq, iv after 0.25 hrs; format: ADME, organism-based; conditions: in vivo; how it was run: as §1
Lung [28] = assay: Biodistribution in Sprague-Dawley rat lungs assessed per gram of tissue at 1 MBq, iv after 0.5 hrs; format: ADME, organism-based; conditions: in vivo; how it was run: as §1
Kidney [29] = assay: Biodistribution in Sprague-Dawley rat kidney assessed per gram of tissue at 1 MBq, iv after 4 hrs; format: ADME, organism-based; conditions: in vivo; how it was run: as §1
[30] = Metabolic stability in Sprague-Dawley rat olfactory bulb assessed as drug remaining at 30 MBq after 4 hrs by Radio-HPLC analysis; format: ADME, tissue-based; conditions: read-out: Stability; how it was run: as §2
[31] = Biodistribution in Sprague-Dawley rat testis assessed per gram of tissue at 1 MBq, iv after 4 hrs; format: ADME, organism-based; conditions: in vivo; how it was run: as §1
Liver [32] = assay: Biodistribution in Sprague-Dawley rat liver assessed per gram of tissue at 1 MBq, iv after 1 hr; format: ADME, organism-based; conditions: in vivo; how it was run: as §1
Liver [33] = assay: Biodistribution in Sprague-Dawley rat liver assessed per gram of tissue at 1 MBq, iv after 0.25 hrs; format: ADME, organism-based; conditions: in vivo; how it was run: as §1
Heart [34] = assay: Biodistribution in Sprague-Dawley rat heart assessed per gram of tissue at 1 MBq, iv after 1 hr; format: ADME, organism-based; conditions: in vivo; how it was run: as §1
Lung [35] = assay: Biodistribution in Sprague-Dawley rat lungs assessed per gram of tissue at 1 MBq, iv after 1 hr; format: ADME, organism-based; conditions: in vivo; how it was run: as §1
Adrenal [36] = assay: Biodistribution in Sprague-Dawley rat adrenals assessed per gram of tissue at 1 MBq, iv after 0.25 hrs; format: ADME, organism-based, Adrenal tissue; conditions: in vivo; how it was run: as §1

## CCN(CC)C(=O)Cc1c(-c2ccc(OCC[18F])cc2)nn2c(C)cc(C)nc12 [DPA-714 F-18]
[1]
  Drug uptake: 0.27 %ID
Spleen [2]
  Drug uptake: 4.5 %ID
Spleen [3]
  Drug uptake: 4.7 %ID
Heart [4]
  Drug uptake: 4.3 %ID
Spleen [5]
  Drug uptake: 3.9 %ID
[6]
  Drug uptake: 0.18 %ID
Liver [7]
  Drug uptake: 0.54 %ID
Kidney [8]
  Drug uptake: 3.8 %ID
Lung [9]
  Drug uptake: 14.6 %ID
[10]
  Kp: 2
Femur [11]
  Drug uptake: 0.4 % ID/g
Femur [12]
  Drug uptake: 0.7 % ID/g
Heart [13]
  Drug uptake: 5.8 %ID
Kidney [14]
  Drug uptake: 3.5 %ID
[15]
  remaining at 4 h: < 1%
Adrenal [16]
  Drug uptake: 6.6 %ID
Adrenal [17]
  Drug uptake: 7.8 %ID
Heart [18]
  Drug uptake: 5.6 %ID
[19]
  remaining at 4 h: 10%
Kidney [20]
  Drug uptake: 3.6 %ID
Adrenal [21]
  Drug uptake: 9.7 %ID
[22]
  remaining at 0.25 h: 80%
Blood
  Drug uptake: 0.1 % ID/g
Liver [23]
  Drug uptake: 0.29 %ID
[24]
  remaining at 0.25 h: 55%
[25]
  Drug uptake: 0.21 %ID
Lung [26]
  Drug uptake: 2.8 %ID
Spleen [27]
  Drug uptake: 4.6 %ID
Lung [28]
  Drug uptake: 8.8 %ID
Kidney [29]
  Drug uptake: 2.4 %ID
[30]
  remaining at 4 h: 40%
[31]
  Drug uptake: 0.35 %ID
Liver [32]
  Drug uptake: 0.4 %ID
Liver [33]
  Drug uptake: 0.63 %ID
Heart [34]
  Drug uptake: 6.4 %ID
Lung [35]
  Drug uptake: 5.7 %ID
Adrenal [36]
  Drug uptake: 5.6 %ID
